Reference: ChEMBL document CHEMBL1134606, “Synthesis and structure-activity relationships of a new model of arylpiperazines. 5. Study of the physicochemical influence of the pharmacophore on 5-HT(1a)/alpha(1)-adrenergic receptor affinity: synthesis of a new derivative with mixed 5-HT(1a)/d(2) antagonist properties” (J Med Chem, 2001)

Tests used:
[1] = molecular target: T1, 5-hydroxytryptamine receptor 1A (Rattus norvegicus, UniProt P19327); test: In vitro binding affinity towards 5-hydroxytryptamine 1A receptor was determined using radioligand [3H]-8-OH-DPAT
T1 sequence (P19327 whole entry): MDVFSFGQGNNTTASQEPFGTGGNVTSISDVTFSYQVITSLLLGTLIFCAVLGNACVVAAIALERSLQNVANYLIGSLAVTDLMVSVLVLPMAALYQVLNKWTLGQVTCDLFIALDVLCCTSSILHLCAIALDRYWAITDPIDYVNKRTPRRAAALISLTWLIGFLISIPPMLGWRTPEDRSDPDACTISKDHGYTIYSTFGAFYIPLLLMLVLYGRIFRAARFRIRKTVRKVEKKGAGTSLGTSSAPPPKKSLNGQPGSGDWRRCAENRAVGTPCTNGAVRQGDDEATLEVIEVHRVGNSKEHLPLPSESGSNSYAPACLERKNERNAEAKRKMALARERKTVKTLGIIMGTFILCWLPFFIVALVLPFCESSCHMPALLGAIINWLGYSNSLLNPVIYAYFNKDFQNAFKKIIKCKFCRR
Outline: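 Rat (male Sprague-Dawley) cerebral cortex membranes, about 1 mg protein, incubated 15 min at 37 °C with 0.6 nM [3H]8-OH-DPAT plus competitor in 50 mM Tris-HCl with 10 nM clonidine and 30 nM prazosin, pH 7.4. Nonspecific binding with 10 µM 5-HT. Triplicates; GF/B filtration, scintillation counting; IC50 curve fit, Ki by Cheng-Prusoff; 2-4 experiments.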

[2] = molecular target: T2, Adrenergic receptor alpha-1 (Rattus norvegicus, UniProt P15823+P23944+P43140); test: In vitro binding affinity towards alpha-1 adrenergic receptor using radioligand [3H]prazosin; assay type: protein assay
T2 sequence (P15823 whole entry): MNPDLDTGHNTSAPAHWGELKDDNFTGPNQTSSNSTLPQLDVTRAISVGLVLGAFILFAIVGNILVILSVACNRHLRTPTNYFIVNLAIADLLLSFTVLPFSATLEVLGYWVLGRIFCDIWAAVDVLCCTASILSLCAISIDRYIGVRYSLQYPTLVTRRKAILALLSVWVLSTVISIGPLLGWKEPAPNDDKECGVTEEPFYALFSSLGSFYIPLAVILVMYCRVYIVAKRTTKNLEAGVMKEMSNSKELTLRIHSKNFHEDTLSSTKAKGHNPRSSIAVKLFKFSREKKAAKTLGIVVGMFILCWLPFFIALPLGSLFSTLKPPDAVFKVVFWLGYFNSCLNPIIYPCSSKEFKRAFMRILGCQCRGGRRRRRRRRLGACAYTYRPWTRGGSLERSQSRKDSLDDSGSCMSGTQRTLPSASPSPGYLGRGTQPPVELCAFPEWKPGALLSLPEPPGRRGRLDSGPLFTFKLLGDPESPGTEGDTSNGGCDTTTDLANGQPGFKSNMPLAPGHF
T2 sequence (P23944 whole entry): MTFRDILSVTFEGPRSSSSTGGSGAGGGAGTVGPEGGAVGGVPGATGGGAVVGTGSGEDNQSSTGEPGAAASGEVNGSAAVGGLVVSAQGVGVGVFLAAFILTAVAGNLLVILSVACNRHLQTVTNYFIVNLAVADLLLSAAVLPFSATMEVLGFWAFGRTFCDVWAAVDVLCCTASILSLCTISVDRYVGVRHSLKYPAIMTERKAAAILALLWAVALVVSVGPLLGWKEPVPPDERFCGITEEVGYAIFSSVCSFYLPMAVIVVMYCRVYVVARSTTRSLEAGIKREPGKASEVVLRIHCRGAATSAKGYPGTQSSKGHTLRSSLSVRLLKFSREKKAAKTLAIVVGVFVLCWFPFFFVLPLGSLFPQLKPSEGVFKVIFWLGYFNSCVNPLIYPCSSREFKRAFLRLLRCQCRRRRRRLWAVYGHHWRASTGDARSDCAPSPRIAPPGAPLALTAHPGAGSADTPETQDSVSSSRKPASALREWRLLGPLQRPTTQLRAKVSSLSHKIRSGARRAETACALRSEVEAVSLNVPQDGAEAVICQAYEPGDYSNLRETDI
T2 sequence (P43140 whole entry): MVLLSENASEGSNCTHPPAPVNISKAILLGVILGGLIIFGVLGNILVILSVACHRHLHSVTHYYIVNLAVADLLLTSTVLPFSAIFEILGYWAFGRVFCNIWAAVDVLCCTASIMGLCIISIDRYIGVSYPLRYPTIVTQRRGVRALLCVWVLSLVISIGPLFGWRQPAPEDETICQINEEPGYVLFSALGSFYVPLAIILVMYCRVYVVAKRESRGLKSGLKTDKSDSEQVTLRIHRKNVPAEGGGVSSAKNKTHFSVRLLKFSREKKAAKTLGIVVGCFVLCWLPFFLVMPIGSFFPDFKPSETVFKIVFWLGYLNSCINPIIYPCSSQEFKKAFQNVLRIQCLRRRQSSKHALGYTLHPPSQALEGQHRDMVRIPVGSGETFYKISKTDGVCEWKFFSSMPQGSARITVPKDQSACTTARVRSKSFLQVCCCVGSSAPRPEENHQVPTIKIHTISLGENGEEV
Outline: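 Cerebral cortex from male Sprague-Dawley rats, membranes (about 250 µg protein) in 50 mM Tris-HCl/10 mM MgCl2 pH 7.4, incubated 30 min at 25 °C with 0.2 nM [3H]prazosin and varied competitor concentrations; 10 µM phentolamine for nonspecific. Triplicates, filtration and scintillation counting; Ki from fitted IC50 by Cheng-Prusoff.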

[3] = molecular target: D(2) dopamine receptor (Rattus norvegicus) (UniProt P61169); test: In vitro binding affinity towards D2 receptor was determined
D(2) dopamine receptor (Rattus norvegicus), sequence (P61169 whole entry, looked up): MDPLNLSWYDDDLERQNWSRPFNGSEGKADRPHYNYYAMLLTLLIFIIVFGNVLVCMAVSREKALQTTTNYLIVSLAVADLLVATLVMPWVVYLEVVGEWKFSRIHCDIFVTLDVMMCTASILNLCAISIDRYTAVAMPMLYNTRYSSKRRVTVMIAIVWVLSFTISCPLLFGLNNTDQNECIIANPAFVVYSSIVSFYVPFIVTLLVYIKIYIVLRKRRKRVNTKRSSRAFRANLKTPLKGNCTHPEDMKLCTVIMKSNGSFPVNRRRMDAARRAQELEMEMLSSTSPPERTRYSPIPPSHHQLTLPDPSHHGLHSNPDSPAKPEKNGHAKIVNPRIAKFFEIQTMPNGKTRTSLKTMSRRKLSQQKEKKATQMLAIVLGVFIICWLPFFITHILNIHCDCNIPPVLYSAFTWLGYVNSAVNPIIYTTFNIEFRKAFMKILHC

[4] = molecular target: 5-hydroxytryptamine receptor 2A (Rattus norvegicus) (UniProt P14842); test: In vitro binding affinity towards 5-hydroxytryptamine 2A receptor was determined
5-hydroxytryptamine receptor 2A (Rattus norvegicus), sequence (P14842 whole entry, looked up): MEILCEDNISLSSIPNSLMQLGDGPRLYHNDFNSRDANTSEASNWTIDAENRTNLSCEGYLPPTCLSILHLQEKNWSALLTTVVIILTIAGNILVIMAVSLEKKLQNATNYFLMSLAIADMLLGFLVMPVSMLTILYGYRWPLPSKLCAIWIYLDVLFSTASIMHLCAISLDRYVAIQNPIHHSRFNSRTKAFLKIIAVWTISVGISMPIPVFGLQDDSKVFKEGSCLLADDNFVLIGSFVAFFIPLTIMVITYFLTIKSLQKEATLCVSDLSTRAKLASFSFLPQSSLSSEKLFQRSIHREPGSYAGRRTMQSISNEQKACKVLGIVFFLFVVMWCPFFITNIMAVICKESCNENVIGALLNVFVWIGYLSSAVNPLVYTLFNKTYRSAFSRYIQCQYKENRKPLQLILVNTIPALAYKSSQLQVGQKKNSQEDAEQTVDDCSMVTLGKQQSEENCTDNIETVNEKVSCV

[5] = molecular target: 5-hydroxytryptamine receptor 3A (Rattus norvegicus) (UniProt P35563); test: In vitro binding affinity towards 5-hydroxytryptamine 3 receptor was determined
5-hydroxytryptamine receptor 3A (Rattus norvegicus), sequence (P35563 whole entry, looked up): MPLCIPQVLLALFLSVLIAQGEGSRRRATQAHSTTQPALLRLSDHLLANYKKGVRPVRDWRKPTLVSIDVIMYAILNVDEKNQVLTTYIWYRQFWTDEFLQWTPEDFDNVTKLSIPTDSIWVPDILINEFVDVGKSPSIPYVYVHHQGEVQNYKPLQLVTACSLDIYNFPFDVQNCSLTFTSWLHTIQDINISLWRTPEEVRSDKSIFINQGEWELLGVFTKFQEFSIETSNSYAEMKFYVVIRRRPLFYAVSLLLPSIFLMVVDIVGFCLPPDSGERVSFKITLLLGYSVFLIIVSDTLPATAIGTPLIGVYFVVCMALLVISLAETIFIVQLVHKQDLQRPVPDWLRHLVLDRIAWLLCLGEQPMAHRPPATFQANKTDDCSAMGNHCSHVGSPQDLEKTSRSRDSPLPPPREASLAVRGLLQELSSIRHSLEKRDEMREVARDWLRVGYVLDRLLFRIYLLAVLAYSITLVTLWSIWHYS

[6] = molecular target: 5-hydroxytryptamine receptor 4 (Rattus norvegicus); test: In vitro binding affinity towards 5-HT4 receptor was determined

SMILES: CC(C)C(=O)Nc1cccc(N2CCN(CCCCN3CC(=O)N4CCCCC4C3=O)CC2)c1.Cl (stereo not drawn)
- Ki [1]: 169 nM
- Ki [2]: > 10000 nM

SMILES: CCCNC(=O)c1ccccc1N1CCN(CCCN2C(=O)C3CCCN3C2=O)CC1.Cl (stereo not drawn)
- Ki [1]: > 1000 nM
- Ki [2]: > 1000 nM

SMILES: Cl.N#Cc1ccccc1N1CCN(CCCCN2C(=O)C3CCCN3C2=O)CC1 (stereo not drawn)
- Ki [1]: 3.7 nM
- Ki [2]: 8 nM

SMILES: Cc1ccccc1N1CCN(CCCCN2CC(=O)N3CCCCC3C2=O)CC1.Cl (stereo not drawn)
- Ki [1]: 27 nM
- Ki [2]: 29 nM

SMILES: CCCOC(=O)c1ccccc1N1CCN(CCCCN2CC(=O)N3CCCCC3C2=O)CC1.Cl (stereo not drawn)
- Ki [1]: 24 nM
- Ki [2]: 561 nM

SMILES: Cl.N#Cc1ccccc1N1CCN(CCCN2C(=O)C3CCCCN3C2=O)CC1 (stereo not drawn)
- Ki [1]: 33 nM
- Ki [2]: 13 nM

SMILES: Cc1ccccc1N1CCN(CCCN2C(=O)C3CCCCN3C2=O)CC1.Cl (stereo not drawn)
- Ki [1]: 134 nM
- Ki [2]: 5.3 nM

SMILES: CCCCOc1ccccc1N1CCN(CCCCN2C(=O)C3CCCCN3C2=O)CC1.Cl (stereo not drawn)
- Ki [1]: 1.2 nM
- Ki [2]: 0.4 nM

SMILES: CCCNC(=O)c1ccccc1N1CCN(CCCCN2C(=O)C3CCCCN3C2=O)CC1.Cl (stereo not drawn)
- Ki [1]: 341 nM
- Ki [2]: > 1000 nM

SMILES: CCCCOc1ccccc1N1CCN(CCCN2CC(=O)N3CCCCC3C2=O)CC1.Cl (stereo not drawn)
- Ki [1]: 110 nM
- Ki [2]: 79 nM

SMILES: CCCNC(=O)c1ccccc1N1CCN(CCCCN2CC(=O)N3CCCC3C2=O)CC1.Cl (stereo not drawn)
- Ki [1]: > 1000 nM
- Ki [2]: > 1000 nM

SMILES: Cl.Nc1cccc(N2CCN(CCCN3C(=O)C4CCCN4C3=O)CC2)c1 (stereo not drawn)
- Ki [1]: > 1000 nM
- Ki [2]: > 1000 nM

SMILES: Cl.N#Cc1ccccc1N1CCN(CCCN2CC(=O)N3CCCC3C2=O)CC1 (stereo not drawn)
- Ki [1]: 31 nM
- Ki [2]: 28 nM

SMILES: Cl.O=C1C2CCCN2C(=O)N1CCCN1CCN(c2cccc(Br)c2)CC1 (stereo not drawn)
- Ki [1]: 33 nM
- Ki [2]: 29 nM

SMILES: COc1ccccc1N1CCN(CCCN2CC(=O)N3CCCCC3C2=O)CC1.Cl (stereo not drawn)
- Ki [1]: 126 nM
- Ki [2]: 16 nM

SMILES: Cc1ccccc1N1CCN(CCCCN2C(=O)C3CCCN3C2=O)CC1.Cl (stereo not drawn)
- Ki [1]: 16 nM
- Ki [2]: 10 nM

SMILES: CCCNC(=O)c1ccccc1N1CCN(CCCN2CC(=O)N3CCCCC3C2=O)CC1.Cl (stereo not drawn)
- Ki [1]: > 10000 nM
- Ki [2]: > 1000 nM

SMILES: CC(C)C(=O)Nc1cccc(N2CCN(CCCCN3C(=O)C4CCCN4C3=O)CC2)c1.Cl (stereo not drawn)
- Ki [2]: > 10000 nM

SMILES: COc1ccccc1N1CCN(CCCCN2CC(=O)N3CCCC3C2=O)CC1.Cl (stereo not drawn)
- Ki [1]: 8.6 nM
- Ki [2]: 28 nM

SMILES: CCCOC(=O)c1ccccc1N1CCN(CCCN2C(=O)C3CCCCN3C2=O)CC1.Cl (stereo not drawn)
- Ki [1]: 60 nM
- Ki [2]: 41 nM

SMILES: Cl.O=C1C2CCCCN2C(=O)N1CCCCN1CCN(c2cccc(Br)c2)CC1 (stereo not drawn)
- Ki [1]: 4 nM
- Ki [2]: 5.3 nM

SMILES: Cl.N#Cc1ccccc1N1CCN(CCCCN2CC(=O)N3CCCCC3C2=O)CC1 (stereo not drawn)
- Ki [1]: 14 nM
- Ki [2]: 27 nM

SMILES: Cc1ccccc1N1CCN(CCCN2CC(=O)N3CCCC3C2=O)CC1.Cl (stereo not drawn)
- Ki [1]: 27 nM
- Ki [2]: 23 nM

SMILES: CC(C)C(=O)Nc1cccc(N2CCN(CCCN3C(=O)C4CCCCN4C3=O)CC2)c1.Cl (stereo not drawn)
- Ki [1]: > 1000 nM
- Ki [2]: > 10000 nM

SMILES: CCCCOc1ccccc1N1CCN(CCCCN2CC(=O)N3CCCC3C2=O)CC1.Cl (stereo not drawn)
- Ki [1]: 6.5 nM
- Ki [2]: 18 nM

SMILES: CCCOC(=O)c1ccccc1N1CCN(CCCN2CC(=O)N3CCCC3C2=O)CC1.Cl (stereo not drawn)
- Ki [2]: 26 nM

SMILES: CCCOC(=O)c1ccccc1N1CCN(CCCCN2C(=O)C3CCCN3C2=O)CC1.Cl (stereo not drawn)
- Ki [1]: 3.9 nM
- Ki [2]: 51 nM

SMILES: CC(C)C(=O)Nc1cccc(N2CCN(CCCN3CC(=O)N4CCCC4C3=O)CC2)c1.Cl (stereo not drawn)
- Ki [1]: 326 nM
- Ki [2]: > 1000 nM

SMILES: Cl.O=C1C2CCCN2C(=O)CN1CCCCN1CCN(c2cccc(C(F)(F)F)c2)CC1 (stereo not drawn)
- Ki [1]: 3.6 nM
- Ki [2]: 95 nM

SMILES: CCCCOc1ccccc1N1CCN(CCCN2C(=O)C3CCCN3C2=O)CC1.Cl (stereo not drawn)
- Ki [1]: 11 nM
- Ki [2]: 30 nM

SMILES: CCS(=O)(=O)Nc1cccc(N2CCN(CCCCN3C(=O)C4CCCN4C3=O)CC2)c1.Cl (stereo not drawn)
- Ki [1]: 27 nM
- Ki [3]: 22 nM
- Ki [4]: > 1000 nM
- Ki [5]: > 1000 nM
- Ki [6]: > 1000 nM
- Ki [2]: > 10000 nM

SMILES: Cl.O=C1C2CCCCN2C(=O)CN1CCCN1CCN(c2cccc(C(F)(F)F)c2)CC1 (stereo not drawn)
- Ki [1]: 214 nM
- Ki [2]: 252 nM

SMILES: Cl.Nc1cccc(N2CCN(CCCCN3C(=O)C4CCCCN4C3=O)CC2)c1 (stereo not drawn)
- Ki [1]: 80 nM
- Ki [2]: 215 nM
